Compound activity: PubChem, Broad Institute
Many of the other results were omitted from the sample, so hits are more common in it than they were.
KDM4C inh: inhibitors of GASC-1 (KDM4C) histone demethylase, primary screen, biochemical, single concentration HTS. AID 720574, 2013. Lysine-specific demethylase 4C (Homo sapiens), Q9H3R0. inhibition, % at 12.5 µM. GST-KDM4C 2-372, H3K9me3 peptide, LANCE TR-FRET. 96,000 compounds, 0.15% hits;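 active = mean replicate inhibition above about 25%, with at least 55% of replicates also reaching it, limit read from the data, passing the limit was not always enough; inconclusive = only one of those two conditions met; inactive = neither condition met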
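System – N-terminal GST-fused human GASC-1 (KDM4C) fragment, residues 2-372 · Input – enzyme final amount 10 nM · Technique – LANCE TR-FRET, Eu antibody, ULight-streptavidin, EDTA, ex 340 nm, em 618/671 nm · Medium – HEPES buffer, pH 7.5, plus ascorbate · Incubation – enzyme reaction 30 min, then detection 60 min, both room temperature · Reagent – H3K9me3 peptide with Fe(II)/2OG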
IDH1 mut inh: inhibitors of IDH1 R132H reductase, primary screen, biochemical, plate reader, single point | AID 624101, 2012 | diaphorase/resazurin fluorescence, 60 min | Isocitrate dehydrogenase [NADP] cytoplasmic (Homo sapiens), O75874 | inhibition, % at 10 µM | 70,000 compounds, 0.18% hits; in the data active = inhibition above about 34%; inconclusive = no clear call, values can overlap the other calls; inactive = below about 11%
Target sequence (O75874 whole entry R132H): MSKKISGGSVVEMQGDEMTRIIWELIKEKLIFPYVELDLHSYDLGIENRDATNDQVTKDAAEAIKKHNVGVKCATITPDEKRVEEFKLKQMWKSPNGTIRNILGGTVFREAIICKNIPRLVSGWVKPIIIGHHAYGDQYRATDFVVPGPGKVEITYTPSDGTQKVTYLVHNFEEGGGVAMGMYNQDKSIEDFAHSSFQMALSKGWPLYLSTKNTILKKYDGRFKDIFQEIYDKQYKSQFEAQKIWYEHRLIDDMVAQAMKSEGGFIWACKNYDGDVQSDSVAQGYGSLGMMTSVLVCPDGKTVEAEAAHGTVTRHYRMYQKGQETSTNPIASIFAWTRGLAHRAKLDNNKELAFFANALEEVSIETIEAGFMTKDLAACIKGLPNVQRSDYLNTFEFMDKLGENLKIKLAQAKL
T cruzi growth-1: T. cruzi intracellular proliferation inhibitors, primary screen, cell-based, beta-gal Tulahuen parasites, NIH3T3 host, luminescence; T. cruzi beta-gal in NIH3T3, GalScreen luminescence, 90 h; inhibition, % at 8.34 µM; 77,000 compounds, 5.9% hits; AID 624255, 2012;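 active = mean inhibition above about 93%, with at least 55% of replicates each passing it, limit read from the data, passing the limit was not always enough; inconclusive = only one of those two conditions holds; inactive = neither condition holds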
T cruzi growth-2: T. cruzi intracellular proliferation inhibitors, confirmation, cell-based, NIH3T3 host, beta-gal parasite, luminescence, cherry-pick; 5,600 compounds, 72% hits; inhibition, % at 8.35 µM; shares compounds with T cruzi growth-1; T. cruzi beta-gal in NIH3T3, GalScreen luminescence, 90 h; AID 651739, 2012;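 active = mean replicate inhibition above about 95% and at least 55% of replicates individually reaching it, limit read from the data; inconclusive = only one of the two criteria is met; inactive = neither criterion is met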
T cruzi growth-3: inhibitors of intracellular T. cruzi replication, confirmation, NIH3T3 host cells, beta-gal parasites, cherry-pick, set 2 | inhibition, % at 2.09 µM | T. cruzi beta-gal in NIH3T3, GalScreen luminescence, 90 h | 5,600 compounds, 21% hits | shares compounds with T cruzi growth-1;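 active = mean inhibition above about 95%, with at least 55% of replicates also reaching it, limit read from the data; inconclusive = meets just one of the two conditions; inactive = meets neither condition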
3T3 cytotox: cytotoxicity in mouse NIH/3T3 fibroblasts, confirmation, cytotoxicity control for T. cruzi proliferation inhibitor project, cell-based, cherry-pick, single point; NIH/3T3 viability, CellTiter-Glo ATP luminescence, 90 h; shares compounds with T cruzi growth-1; cytotoxicity (signal decrease), % at 8.35 µM; 5,600 compounds, 14% hits;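 active = mean signal decrease across replicates above about 35% based on untreated-well scatter, with enough replicates individually passing, limit read from the data; inconclusive = no rule stated though some were filed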
3T3 cytotox 2: NIH/3T3 fibroblast cytotoxicity, confirmation, cytotoxicity control, cell-based, cherry-pick, single point, set 2; shares compounds with T cruzi growth-1; NIH/3T3 viability, CellTiter-Glo ATP luminescence, 90 h; inhibition, % at 24.9 µM; 5,600 compounds, 56% hits; AID 651744, 2012;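 active = mean loss of cell viability signal at or above a set limit, and enough replicates individually reaching it; inconclusive = meets only the mean limit or only the replicate share; inactive = meets neither condition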
Large screens that a line does not name were inactive (follow-up assays come after a bar, where shown).

COc1ccc(NC(=O)Nc2ccc3c(c2)C(=O)N([C@H](C)CO)C[C@@H](C)[C@@H](CN(C)S(=O)(=O)c2ccc(OC)cc2)O3)cc1	none
CCn1c(SCC(=O)Nc2cccc(C(C)=O)c2)nnc1-c1ccncc1	none (no result: KDM4C inh, T cruzi growth-1)
Cc1nnc(SCC(=O)c2ccc3c(c2)OCCO3)s1	none (no result: KDM4C inh, T cruzi growth-1)
C[C@@H]1CN([C@@H](C)CO)C(=O)c2cc(NC(=O)CCCN(C)C)ccc2O[C@H]1CN(C)S(C)(=O)=O	none (no result: IDH1 mut inh)
COc1cccc2c1oc(=O)c1c(NC(C)=O)nc(-c3cccs3)nc12	none (no result: KDM4C inh, T cruzi growth-1)
C[C@H](CO)N1C[C@H](C)[C@H](CN(C)Cc2ccc3c(c2)OCO3)Oc2c(NC(=O)Nc3ccc(C(F)(F)F)cc3)cccc2C1=O	T cruzi growth-1 103 | T cruzi growth-2 108 | T cruzi growth-3 103 | 3T3 cytotox inactive | 3T3 cytotox 2 103
C[C@@H]1CN([C@H](C)CO)C(=O)Cc2cc(NS(=O)(=O)c3ccc(Cl)cc3)ccc2O[C@@H]1CN(C)Cc1ccc2c(c1)OCO2	T cruzi growth-1 99 (no result: IDH1 mut inh) | T cruzi growth-2 106 | T cruzi growth-3 inactive | 3T3 cytotox inconclusive | 3T3 cytotox 2 42
O=C(C[C@@H]1CC[C@H]2[C@@H](COC[C@H](O)CN2C(=O)c2ccncc2)O1)NC1CCC1	none (no result: IDH1 mut inh)
COc1ccc(-c2ccc([C@H]3[C@@H](CO)N4CCCCN(S(=O)(=O)c5cccs5)C[C@@H]34)cc2)cc1	T cruzi growth-1 107.4 (no result: IDH1 mut inh) | T cruzi growth-2 116.3 | T cruzi growth-3 inactive | 3T3 cytotox inactive | 3T3 cytotox 2 inactive
CN1c2ccc(-c3cccc(C#N)c3)cc2[C@@H]2[C@@H](CCN2C(=O)Cc2ccccn2)[C@H]1CO	none (no result: IDH1 mut inh)
Cc1cccc(S(=O)(=O)N2CCCCN3[C@H](C2)[C@@H](c2ccc(C#C[C@H](C)O)cc2)[C@@H]3CO)c1	T cruzi growth-1 101.3 (no result: IDH1 mut inh) | T cruzi growth-2 101.8 | T cruzi growth-3 inactive | 3T3 cytotox 65.4 | 3T3 cytotox 2 27.5
CN1CCN(C(=O)C[C@H]2CC[C@@H]3[C@H](COC[C@H](O)CN3Cc3cccc(Cl)c3)O2)CC1	none (no result: IDH1 mut inh)
O=P(O)(C1Cc2ccccc2C1)C(O)c1ccco1 (stereo not given)	none (no result: KDM4C inh, T cruzi growth-1)
Cc1ccc(S(=O)(=O)N(C)C[C@@H]2OCCCC[C@@H](C)Oc3ccc(NC(=O)c4ccccc4)cc3C(=O)N([C@H](C)CO)C[C@@H]2C)cc1	none (no result: IDH1 mut inh)
C[C@@H]1CN([C@H](C)CO)S(=O)(=O)c2ccc(C3=CCCCC3)cc2O[C@H]1CN(C)Cc1cncnc1	none (no result: IDH1 mut inh)
CO[C@@H](CN(C)S(=O)(=O)c1ccc(F)cc1)[C@H](C)CN([C@H](C)CO)S(=O)(=O)c1cccc(Cl)c1	none
O=C(Nc1ccc(F)cc1)N1CCCCN2[C@H](CO)[C@H](c3ccc(-c4ccccc4F)cc3)[C@H]2C1	none (no result: KDM4C inh, IDH1 mut inh)
Cc1ccc(S(=O)(=O)N2CC[C@H]3[C@@H](CO)N(C)c4ccc(-c5cccc(C#N)c5)cc4[C@H]32)cc1	none (no result: IDH1 mut inh)
COc1ccc(S(=O)(=O)N(C)C[C@@H]2OCCCC[C@H](C)Oc3ccc(NC(=O)Nc4ccc(C(F)(F)F)cc4)cc3C(=O)N([C@@H](C)CO)C[C@@H]2C)cc1	T cruzi growth-1 97 | T cruzi growth-2 111 | T cruzi growth-3 115 | 3T3 cytotox inactive | 3T3 cytotox 2 inactive
Cc1ccc(-c2nn(CCC(=O)Nc3cccc(Cl)c3)c(=O)c3ccccc23)cc1	none (no result: KDM4C inh, T cruzi growth-1)
CC(NS(=O)(=O)c1ccc(Br)cc1)C(=O)Nc1cccc(F)c1 (stereo not given)	none (no result: KDM4C inh, T cruzi growth-1)
C[C@@H]1CN([C@@H](C)CO)C(=O)c2ccccc2-c2ccccc2CO[C@H]1CN(C)C(=O)Nc1ccnc(N2CCOCC2)c1	T cruzi growth-1 109 | T cruzi growth-2 102 | T cruzi growth-3 inactive | 3T3 cytotox inactive | 3T3 cytotox 2 inactive
